Measured values taken from ChEMBL document CHEMBL2331347, “Biselectivity of isoDGR peptides for fibronectin binding integrin subtypes α5β1 and αvβ6: conformational control through flanking amino acids” (J Med Chem, 2013).

Experiments:
[1] = molecular target: Integrin alpha-IIb/beta-3 (Homo sapiens, UniProt P05106+P08514); assay: Inhibition of fibrinogen binding to Integrin alpha2bbeta3 receptor (unknown origin) by competitive ELISA; type: protein-complex assay
Integrin alpha-V/beta-5 = Integrin alpha-V/beta-5 (Homo sapiens, UniProt P06756+P18084); assay: Inhibition of vitronectin binding to Integrin alphaVbeta5 receptor (unknown origin) by competitive ELISA; type: protein-complex assay
Integrin alpha-V/beta-6 = Integrin alpha-V/beta-6 (Homo sapiens, UniProt P06756+P18564); assay: Inhibition of latency-associated peptide binding to Integrin alphaVbeta6 receptor (unknown origin) by competitive ELISA; type: protein-complex assay
How it was run: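 LAP coated at 0.4 μg/mL; soluble αvβ6 at 0.25 μg/mL final, mixed with serially diluted inhibitor. Bound integrin detected with anti-human αv antibody (1:500), then peroxidase secondary antibody (2.0 μg/mL), A450. Blocking, washing and curve analysis as for the α5β1 ELISA; IC50 from the inflection point.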

Integrin alpha-5/beta-1 = Integrin alpha-5/beta-1 (Homo sapiens, UniProt P05556+P08648); assay: Inhibition of fibronectin binding to human Integrin alpha5beta1 receptor by competitive ELISA; type: protein-complex assay
How it was run: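 Plates coated overnight at 4 °C with 0.5 μg/mL fibronectin at pH 9.6, then blocked with 1% BSA in Tris buffer containing Ca, Mg and Mn. Soluble human α5β1 (1.0 μg/mL final) and inhibitor (0.00013−10 μM final) incubated 1 h at RT. Bound integrin detected with anti-CD49e and peroxidase secondary antibody, A450. Duplicates; IC50 taken as the inflection point of the inhibition curve.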

Integrin alpha-V/beta-3 = Integrin alpha-V/beta-3 (Homo sapiens, UniProt P05106+P06756); assay: Inhibition of vitronectin binding to Integrin alphaVbeta3 receptor (unknown origin) by competitive ELISA; type: protein-complex assay
[2] = Induction of focal adhesions formation in rat REF52 cells plated on 68 nm nanopatterned surfaces assessed as axial ratio after 24 hrs post cells plating by immunofluorescence microscopy; type: functional
How it was run: (§1)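 REF52 rat embryonic fibroblasts (grown in DMEM with 10% FBS, 37 °C, 5% CO2) trypsinized and plated at 150 cells/mm2 in DMEM with 1% FBS on passivated gold nanopatterns (68 ± 9 nm spacing) functionalized with 25 μM peptide for 1 h. Fixed after 4 or 24 h, immunostained for paxillin, with phalloidin for actin and DAPI for nuclei, imaged at 63×.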

[3] = Induction of focal adhesions formation in rat REF52 cells plated on 68 nm nanopatterned surfaces assessed as focal adhesion total area/cell area ratio after 4 hrs post cells plating by immunofluorescence microscopy; type: functional; how it was run: as §1
[4] = Induction of focal adhesions formation in rat REF52 cells plated on 68 nm nanopatterned surfaces assessed as focal adhesion area after 24 hrs post cells plating by immunofluorescence microscopy; type: functional; how it was run: as §1
[5] = Induction of focal adhesions formation in rat REF52 cells plated on 68 nm nanopatterned surfaces assessed as focal adhesion area length after 4 hrs post cells plating by immunofluorescence microscopy; type: functional; how it was run: as §1
[6] = Induction of focal adhesions formation in rat REF52 cells plated on 68 nm nanopatterned surfaces assessed as axial ratio after 4 hrs post cells plating by immunofluorescence microscopy; type: functional; how it was run: as §1
[7] = Induction of focal adhesions formation in rat REF52 cells plated on 68 nm nanopatterned surfaces assessed as focal adhesion area length after 24 hrs post cells plating by immunofluorescence microscopy; type: functional; how it was run: as §1
[8] = Induction of focal adhesions formation in rat REF52 cells plated on 68 nm nanopatterned surfaces assessed as focal adhesion area width after 4 hrs post cells plating by immunofluorescence microscopy; type: functional; how it was run: as §1
[9] = Induction of focal adhesions formation in rat REF52 cells plated on 68 nm nanopatterned surfaces assessed as focal adhesion area after 4 hrs post cells plating by immunofluorescence microscopy; type: functional; how it was run: as §1
[10] = Induction of focal adhesions formation in rat REF52 cells plated on 68 nm nanopatterned surfaces assessed as focal adhesion area width after 24 hrs post cells plating by immunofluorescence microscopy; type: functional; how it was run: as §1
[11] = Induction of focal adhesions formation in rat REF52 cells plated on 68 nm nanopatterned surfaces assessed as focal adhesion total area/cell area ratio after 24 hrs post cells plating by immunofluorescence microscopy; type: functional; how it was run: as §1

Structure (SMILES)	IC50 [1] [nM]	IC50 (Integrin alpha-V/beta-5) [nM]	IC50 (Integrin alpha-V/beta-6) [nM]	IC50 (Integrin alpha-5/beta-1) [nM]	IC50 (Integrin alpha-V/beta-3) [nM]	further results
N=C(N)NCCC[C@@H]1NC(=O)[C@H](CCCCN)NC(=O)[C@@H](Cc2ccccc2)NC(=O)[C@H](CC(=O)O)NC(=O)CNC1=O	> 10000	310	68	133	–	–
Cc1ccnc(NCCCC(=O)NCC(=O)NC(CC(=O)O)c2ccc(-c3cccc4ccccc34)cc2)c1 (stereo unspecified)	> 10000	> 10000	4	2810	> 10000	–
N=C(N)NCCC[C@@H]1NC(=O)[C@H](CCCCNC(=O)CCSCCOCCOCCOCCOCCOCCOCCO)NC(=O)[C@@H](Cc2ccccc2)NC(=O)[C@H](CC(=O)O)NC(=O)CNC1=O	–	–	–	197	13.6	Ratio [2]: 3.42; Ratio [3]: 0.093; Activity [4]: 4.12 um2; Activity [5]: 3.78 um; Ratio [6]: 3.24; Activity [7]: 4.17 um; Activity [8]: 1.25 um; Activity [9]: 3.4 um2; Activity [10]: 1.31 um; Ratio [11]: 0.076
N=C(N)NCCC[C@@H]1NC(=O)CNC(=O)C[C@@H](C(=O)O)NC(=O)[C@@H](c2ccccc2)NC(=O)[C@@H](CCCCNC(=O)CCSCCOCCOCCOCCOCCOCCOCCO)NC1=O	–	–	–	27	> 10000	Ratio [2]: 4.68; Ratio [3]: 0.07; Activity [4]: 2.61 um2; Activity [5]: 2.92 um; Ratio [6]: 6.01; Activity [7]: 3.94 um; Activity [8]: 0.51 um; Activity [9]: 1.24 um2; Activity [10]: 0.9 um; Ratio [11]: 0.079
NC(N)=NCCC[C@@H]1NC(=O)CNC(=O)C[C@@H](C(=O)O)NC(=O)[C@@H](c2ccccc2)NC(=O)[C@@H](Cc2c[nH]c3ccccc23)NC1=O	> 10000	> 10000	92	5.5	> 10000	–
NC(N)=NCCC[C@@H]1NC(=O)CNC(=O)C[C@@H](C(=O)O)NC(=O)[C@@H](c2ccccc2)NC(=O)[C@H](Cc2c[nH]c3ccccc23)NC1=O	–	–	–	72	> 10000	–
NC(N)=NCCC[C@@H]1NC(=O)CNC(=O)C[C@@H](C(=O)O)NC(=O)[C@@H](c2ccccc2)NC(=O)[C@@H](Cc2ccc(O)cc2)NC1=O	–	–	–	8.7	> 10000	–
NC(N)=NCCC[C@@H]1NC(=O)CNC(=O)C[C@@H](C(=O)O)NC(=O)[C@@H](c2ccccc2)NC(=O)[C@H](Cc2ccc(O)cc2)NC1=O	–	–	–	39	> 10000	–
NC(N)=NCCC[C@@H]1NC(=O)CNC(=O)C[C@@H](C(=O)O)NC(=O)[C@@H](c2ccccc2)NC(=O)[C@H](CCC(=O)O)NC1=O	–	–	–	92	3870	–
NC(N)=NCCC[C@@H]1NC(=O)CNC(=O)C[C@@H](C(=O)O)NC(=O)[C@@H](c2ccccc2)NC(=O)[C@@H](CCC(=O)O)NC1=O	–	–	–	11	> 10000	–
N=C(N)NCCC[C@@H]1NC(=O)CNC(=O)C[C@@H](C(=O)O)NC(=O)[C@@H](c2ccccc2)NC(=O)[C@@H](CCCCN)NC1=O	> 10000	> 10000	19	8.7	> 10000	–
NCCCC[C@@H]1NC(=O)[C@H](CCCN=C(N)N)NC(=O)CNC(=O)C[C@@H](C(=O)O)NC(=O)[C@@H](c2ccccc2)NC1=O	> 10000	> 10000	140	94	516	–
N=C(N)NCCC[C@@H]1NC(=O)CNC(=O)C[C@@H](C(=O)O)NC(=O)[C@@H](c2ccccc2)NC(=O)[C@H]2CCCN2C1=O	–	–	–	7	> 10000	–
NC(N)=NCCC[C@@H]1NC(=O)CNC(=O)C[C@@H](C(=O)O)NC(=O)[C@@H](c2ccccc2)NC(=O)[C@@H]2CCCN2C1=O	–	–	–	111	675	–
CC(C)[C@H]1NC(=O)[C@H](CCCN=C(N)N)NC(=O)CNC(=O)C[C@@H](C(=O)O)NC(=O)[C@@H](c2ccccc2)NC1=O	–	–	–	7.3	> 10000	–
CC(C)[C@@H]1NC(=O)[C@H](CCCN=C(N)N)NC(=O)CNC(=O)C[C@@H](C(=O)O)NC(=O)[C@@H](c2ccccc2)NC1=O	–	–	–	115	576	–
N=C(N)NCCC[C@@H]1NC(=O)CNC(=O)C[C@@H](C(=O)O)NC(=O)[C@@H](c2ccccc2)NC(=O)CNC1=O	> 10000	> 10000	106	19	> 1000	–
